In brackets after ≈: the same amount, converted by molar mass. Activity calls are given as the source filed them. Bridge positions count the residues as written; N and C are the ends. Peptide text beside a SMILES is read from it.

The test system of data set [1] is Escherichia coli. In words: Antibacterial activity against 1x10^9 CFU Escherichia coli ATCC 25922 infected Wistar rat assessed as rat bacterial count in peritoneal fluid at 1 mg/kg, iv administered immediately after bacterial challenge measured 72 hrs postinfection (Rvb= 8.86 logCFU/ml). In kind it is functional. Summed up:
(§1)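 Male Wistar rats (3–5 months, 300–400 g) under ketamine/xylazine anaesthesia, inoculated i.p. with 1 × 10^9 CFU log-phase E. coli ATCC 25922 in 1 ml saline. Drug given immediately after challenge; saline controls; 15 rats per group. Survivors killed at end of 72 h. Peritoneal lavage with 10 ml saline, plated on blood agar at 35°C for 48 h, aerobic and anaerobic. Detection limit ≤2 log10 CFU/ml. Mean ± SD.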

The test system of data set [2] is Escherichia coli. In words: Antibacterial activity against 1x10^9 CFU Escherichia coli ATCC 25922 infected Wistar rat assessed as rat mortality at 1 mg/kg, iv administered immediately after bacterial challenge measured 72 hrs postinfection (Rvb mortality = 100%). Type of data set: functional.
Data set [3] concerns Escherichia coli. In words: Antibacterial activity against Escherichia coli ATCC 25922 by CLSI method in presence of tachyplesin 3. In kind it is functional.
Data set [4] concerns Rattus norvegicus. Briefly: Toxicity in Wistar rat assessed as occurrence of adverse events at 1 mg/kg, iv. Further details: dose 1 mg/kg, route intravenous. The note with it: in vivo. In kind it is organism-based. Put shortly:
(§2)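 Rats receiving the peptide were watched for local inflammation, anorexia, weight loss, diarrhoea, fever and behavioural change. A separate uninfected group given 1 mg/kg peptide was monitored for temperature, pulse, blood pressure, respiration and oxygenation.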

Data set [5] has as its system Escherichia coli. Briefly: Antibacterial activity against Escherichia coli ATCC 25922 assessed as bacterial count after 24 hrs. Type of data set: functional.
The test system of data set [6] is Escherichia coli. In words: Antibacterial activity against Escherichia coli ATCC 25922 by CLSI method in presence of clarithromycin. In kind it is functional.
Data set [7] has as its system Escherichia coli. Briefly: Antibacterial activity against Escherichia coli ATCC 25922 by CLSI method. Type of data set: functional. Summed up:
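Broth MIC by CLSI (NCCLS M7-A6) dilution method, run in triplicate.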

The subject of data set [8] is Escherichia coli. Briefly: Antibacterial activity against Escherichia coli ATCC 25922 by CLSI method in presence of 2 mg/L tachyplesin 3. Type of data set: functional. Summed up:
(§3)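 Permeabilisation assay: 1 × 10^5 CFU added to twofold clarithromycin dilutions (1,000–0.5 μg/ml) in Iso-Sensitest broth, with or without peptide. Clarithromycin MIC compared with and without peptide. The lowest peptide level needed for sensitivity to 30 μg/ml clarithromycin was also determined.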

In data set [9] the test system is Escherichia coli. In words: Antibacterial activity against Escherichia coli clinical isolates by CLSI method in presence of 2 mg/L tachyplesin 3. Type of data set: functional. Put shortly: as §3
The subject of data set [10] is Rattus norvegicus. In words: Toxicity in Wistar rat assessed as effect on physiological parameters at 1 mg/kg, iv. Type of data set: organism-based. Details: dose 1 mg/kg, route intravenous. The following applies: in vivo. Summed up: as §2
For data set [11], the system named is Escherichia coli. In words: Antibacterial activity against 1x10^9 CFU Escherichia coli ATCC 25922 infected Wistar rat assessed as rat bacterial count in peritoneal fluid at 50 mg/kg, iv administered immediately after bacterial challenge measured 72 hrs postinfection (Rvb= 8.86 logCFU/ml). In kind it is functional. Put shortly:
as §1

Data set [12] concerns Escherichia coli. Briefly: Antibacterial activity against Escherichia coli by CLSI method in presence of 2 mg/L tachyplesin 3. Type of data set: functional, organism-based. Summed up: as §3
For data set [13], the system named is Escherichia coli. In words: Antibacterial activity against 1x10^9 CFU Escherichia coli ATCC 25922 infected Wistar rat assessed as rat mortality at 60 mg/kg, iv administered immediately after bacterial challenge measured 72 hrs postinfection (Rvb mortality = 100%). In kind it is functional.
Data set [14] relates to Rattus norvegicus. Briefly: Decrease in endotoxin level in plasma of Escherichia coli serotype 0111:B4 infected Wistar rat at 1 mg/kg, iv administered immediately after LPS challenge. Details: dose 1 mg/kg. In kind it is functional, organism-based. Summed up: (§4)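 Anaesthetised male Wistar rats (15 per group) given 1.0 mg E. coli 0111:B4 LPS i.p. in 500 μl saline, treated immediately; saline controls. Tail-vein blood sampled into EDTA at 0, 2, 6, 12 and 36 h. Endotoxin by Limulus amebocyte lysate: plasma twofold diluted, heated 5 min at 75°C, read against a 0–0.5 EU/ml standard curve. TNF-α by sandwich ELISA at 450 nm, in duplicate, lower limit 0.05 ng/ml.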

Data set [15] concerns Rattus norvegicus. Briefly: Decrease in TNF-alpha level in plasma of Escherichia coli serotype 0111:B4 infected Wistar rat at 1 mg/kg, iv administered immediately after LPS challenge. Type of data set: functional, organism-based. Further details: dose 1 mg/kg. Summed up:
as §4

Data set [16] has as its system Escherichia coli. Briefly: Antibacterial activity against Escherichia coli ATCC 25922 assessed as inhibition of bacterial growth at 4 mg/L. In kind it is functional, organism-based.

For `CC[C@H](C)[C@@H]1NC(=O)CNC(=O)[C@H](CCCNC(=N)N)NC(=O)[C@H](Cc2ccc(O)cc2)NC(=O)[C@@H]2CSSC[C@H](NC1=O)C(=O)N[C@@H](Cc1ccc(O)cc1)C(=O)N[C@@H](CCCNC(=N)N)C(=O)N[C@@H](CCCCN)C(=O)N[C@H](C(=O)N[C@@H](CCCNC(=N)N)C(N)=O)CSSC[C@H](NC(=O)[C@H](Cc1c[nH]c3ccccc13)NC(=O)[C@@H](N)CCCCN)C(=O)N[C@@H](Cc1ccccc1)C(=O)N[C@@H](CCCNC(=N)N)C(=O)N[C@@H](C(C)C)C(=O)N2` [TACHYPLESIN III] (H-KWCFRVCYRGICYRKCR-NH2; disulfide 3-16, 7-12), the log10CFU/ml in the data set with Escherichia coli [1] was 4.46. The Activity in the data set on Escherichia coli [2] was 33.3%; in the data set on Rattus norvegicus [4] it was “Non-toxic”. The “fractional inhibitory concentration index (FICI)” value with Escherichia coli [3] and in the data set with Escherichia coli [6] was 0.385 in each case. The CFU in the data set on Escherichia coli [5] is recorded as 5.65 ×10⁶ /ml.

Consider `CC[C@H]1OC(=O)[C@H](C)[C@@H](O[C@H]2C[C@@](C)(OC)[C@@H](O)[C@H](C)O2)[C@H](C)[C@@H](O[C@@H]2O[C@H](C)C[C@H](N(C)C)[C@H]2O)[C@](C)(OC)C[C@@H](C)C(=O)[C@H](C)[C@@H](O)[C@]1(C)O` [CLARITHROMYCIN], for which the MIC (as a rule, the smallest concentration in the dilution series that meets the test's criterion for growth inhibition) against Escherichia coli [7] came to 128 µg/mL (≈ 171 µM); with Escherichia coli [8] it was 32 µg/mL; in the data set with Escherichia coli [9], 32 µg/mL. Besides, the figures for the Activity result in the data set on Rattus norvegicus [10] and in the data set on Escherichia coli [13] were “Non-toxic” and 66.6%, respectively. Further, the log10CFU/ml with Escherichia coli [11] came out at 6.68. Moreover, the inhibition result with Escherichia coli [12] was “Active”.

Take `CC[C@H](C)[C@H](NC(=O)CNC(=O)[C@H](CCCNC(=N)N)NC(=O)[C@H](Cc1ccc(O)cc1)NC(=O)[C@H](CS)NC(=O)[C@@H](NC(=O)[C@H](CCCNC(=N)N)NC(=O)[C@H](Cc1ccccc1)NC(=O)[C@H](CS)NC(=O)[C@H](Cc1c[nH]c2ccccc12)NC(=O)[C@@H](N)CCCCN)C(C)C)C(=O)N[C@@H](CS)C(=O)N[C@@H](Cc1ccc(O)cc1)C(=O)N[C@@H](CCCNC(=N)N)C(=O)N[C@@H](CCCCN)C(=O)N[C@@H](CS)C(=O)N[C@@H](CCCNC(=N)N)C(N)=O` (H-KWCFRVCYRGICYRKCR-NH2): the result in the data set with Rattus norvegicus [14] and in the data set on Rattus norvegicus [15] was Active. The inhibition entry with Escherichia coli [16] is “Active”.

The record behind these values is ChEMBL document CHEMBL1649113, “Efficacy of the combination of tachyplesin III and clarithromycin in rat models of Escherichia coli sepsis” (Antimicrob Agents Chemother, 2008).
